Columns and labels:
[1] = test system: human colorectal adenocarcinoma (HT-29); test: SRB cytotoxicity assay, HT-29; assay type: cell-based; conditions: HT-29, 72 h, read-out: Cytotoxicity (IC50) HT-29
[2] = test system: human neuroblastoma (SH-SY5Y); test: SRB cytotoxicity assay, SH-SY5Y; assay type: cell-based; conditions: for IC50: Homo sapiens, SH-SY5Y, 72 h, read-out: Cytotoxicity (IC50) SH-SY5Y
[3] = test system: human intrahepatic cholangiocarcinoma (KKU-M213); test: SRB cytotoxicity assay, KKU-M213; assay type: cell-based; conditions: KKU-M213, 72 h, read-out: Cytotoxicity (IC50) KKU-M213
[4] = test system: human lung carcinoma (A-549); test: SRB cytotoxicity assay, A-549; assay type: cell-based; conditions: A549, 72 h, read-out: Cytotoxicity (IC50) A-549
[5] = SRB cytotoxicity assay, normal cell line CL; assay type: cell-based; conditions: human, CL cells (normal liver hepatic cell line)
[6] = test system: human squamous cell carcinoma (FaDu); test: SRB cytotoxicity assay, FaDu; assay type: cell-based; conditions: 72 h, read-out: Cytotoxicity (IC50) FaDu
[7] = test system: human mammary gland adenocarcinoma (MDA-MB-231); test: SRB cytotoxicity assay, MDA-MB-231; assay type: cell-based; conditions: MDA-MB-231, 72 h, read-out: Cytotoxicity (IC50) MDA-MB-231
[8] = test system: six cancer cell lines, KKU-M213, FaDu, HT-29, MDA-MB-231, A-549, and SH-SY5Y; test: SRB cytotoxicity assay, all tested cancer cell lines; assay type: cell-based, human; conditions: for Cytotoxicity (in words): under tested concentrations (0.1–50 μM)
Procedure, shortened: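 Sulforhodamine B assay, slightly modified, with ellipticine as positive control. Compounds were in 10% DMSO and tested over 0.1–50 μM. Cells exposed for 72 h at 37 °C, 5% CO2, humidified. Fixed with 10% TCA, stained with 0.4% SRB, unbound dye washed off with 1% acetic acid, bound dye solubilised in 10 mM Tris base (pH 10.5). A510 read. IC50 is the concentration giving 50% growth inhibition.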

[9] = test system: P. aeruginosa (ATCC 27853); test: Agar well diffusion method, P. aeruginosa; assay type: cell-based; conditions: Pseudomonas aeruginosa, ATCC27853, read-out: zone of inhibition P. aeruginosa
Procedure, shortened: (§1)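 Bacteria swabbed onto Mueller–Hinton agar, then 6 mm wells cut with a sterile cork borer. Each well received 20 µL of test compound dissolved in DMSO at 5 mg mL−1. Plates held 30 min in a refrigerator for diffusion, then incubated at 37 °C for 16–20 h. Inhibition zone measured in mm. Negative control: 10% DMSO.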

E. coli (ATCC 25922) = test: Agar well diffusion method, E. coli; assay type: cell-based; conditions: Escherichia coli, ATCC25922, read-out: zone of inhibition E. coli
Procedure, shortened: as §1

S. aureus (ATCC 25923) = test: Agar well diffusion method, S. aureus; assay type: cell-based; conditions: Staphylococcus aureus, ATCC25923, read-out: zone of inhibition S. aureus
Procedure, shortened: as §1

| Structure (SMILES) | IC50 [1] | IC50 [2] | IC50 [3] | IC50 [4] | IC50 at 72 h [5] | IC50 [6] | IC50 [7] | Selectivity Index (SI) SH-SY5Y ([2]; ratio of IC50 on normal cell (CL) divided by that on cancer cell) | Cytotoxicity (in words) [8] | IC50 ([8]; Homo sapiens, read-out: IC50 on all tested cancer cell lines) | zone of inhibition at 5 µg/mL [9] | zone of inhibition at 5 µg/mL (E. coli (ATCC 25922)) | zone of inhibition at 5 µg/mL (S. aureus (ATCC 25923)) |
| --- | --- | --- | --- | --- | --- | --- | --- | --- | --- | --- | --- | --- | --- |
| CCCC(=O)Oc1c(C)c(O)c(C(=O)/C=C/c2ccccc2)c(OC)c1C [Compound 2a, 2′-Hydroxy-4′-butyryloxy-6′-methoxy-3′,5′-dimethylchalcone] | 35.8 µM | 27.6 µM | 30.1 µM | > 50 µM | 32.8 µM | 31.2 µM | 38.2 µM |  |  |  |  |  |  |
| CCCCCC(=O)Oc1c(C)c(O)c(C(=O)/C=C/c2ccccc2)c(OC)c1C [Compound 2b, 2′-Hydroxy-4′-caproyloxy-6′-methoxy-3′,5′-dimethylchalcone] | 26.6 µM | 5.2 µM | 21.3 µM | 24.8 µM | 23.5 µM | 18.9 µM | 18.1 µM | 4.53 |  |  |  |  |  |
| CCCCCCCC(=O)Oc1c(C)c(O)c(C(=O)/C=C/c2ccccc2)c(OC)c1C [Compound 2c, 2′-Hydroxy-4′-capryloyloxy-6′-methoxy-3′,5′-dimethylchalcone] | 26.6 µM | 18 µM | 24.4 µM | > 50 µM | 25.2 µM | 20.6 µM | 25.9 µM |  |  |  |  |  |  |
| CCCCCCCCCC(=O)Oc1c(C)c(O)c(C(=O)/C=C/c2ccccc2)c(OC)c1C [Compound 2d, 2′-Hydroxy-4′-caprinoyloxy-6′-methoxy-3′,5′-dimethylchalcone] | > 50 µM | 24.8 µM | > 50 µM | > 50 µM | 41.9 µM | 34.7 µM | 36.7 µM |  |  |  |  |  |  |
| COc1c(C)c(OC(C)=O)c(C)c(O)c1C(=O)/C=C/c1ccccc1 [Compound 2f, 2′-Hydroxy-4′-acetyloxy-6′-methoxy-3′,5′-dimethylchalcone] | 38.6 µM | 28.6 µM | 43 µM | > 50 µM | 31 µM | 36.5 µM | 40.3 µM |  |  |  |  |  |  |
| COc1c(C)c(OCc2ccccc2)c(C)c(O)c1C(=O)/C=C/c1ccccc1 [Compound 2h, 2′-Hydroxy-4′-benzyloxy-6′-methoxy-3′,5′-dimethylchalcone] | 27.5 µM | 16.4 µM | 23.2 µM | 9.99 µM | 22.6 µM | 14 µM | 26.9 µM |  |  |  |  |  |  |
| C=CCOc1c(C)c(O)c(C(=O)/C=C/c2ccccc2)c(OC)c1C [Compound 2i, 2′-Hydroxy-4′-allyloxy-6′-methoxy-3′,5′-dimethylchalcone] | 34.6 µM | 28.2 µM | 31.3 µM | 36.7 µM | 31.7 µM | 29 µM | 39.1 µM |  |  |  |  |  |  |
| COc1c(C)c(OC(=O)c2ccccc2)c(C)c(O)c1C(=O)/C=C/c1ccccc1 [Compound 2k, 2′-Hydroxy-4′-benzoyloxy-6′-methoxy-3′,5′-dimethylchalcone] | 32.5 µM | 20.2 µM | > 50 µM | 41.3 µM | > 50 µM | 37.9 µM | > 50 µM |  |  |  |  |  |  |
| COc1c(C)c(OC(=O)c2ccc(C)cc2)c(C)c(O)c1C(=O)/C=C/c1ccccc1 [Compound 2l, 2′-Hydroxy-4′-(p-toluoyloxy)-6′-methoxy-3′,5′-dimethylchalcone] | 26.8 µM | 15.6 µM | 28.9 µM | 22.4 µM | 25.4 µM | 22.1 µM | 25.1 µM |  |  |  |  |  |  |
| COc1c(C)c(OS(=O)(=O)c2ccc3ccccc3c2)c(C)c(O)c1C(=O)/C=C/c1ccccc1 [Compound 2n, 2′-Hydroxy-4′-(2-naphthalenesulfonyl)oxy-6′-methoxy-3′,5′-dimethylchalcone] | 24.7 µM | 16.4 µM | 27.8 µM | > 50 µM | 30.4 µM | 21.1 µM | 39.8 µM |  |  |  |  |  |  |
| COc1c(C)c(OC(C)=O)c(C)c(OC(C)=O)c1C(=O)/C=C/c1ccccc1 [Compound 5f, 2′,4′-Diacetyloxy-6′-methoxy-3′,5′-dimethylchalcone] | 36.5 µM | 18.8 µM | 28 µM | 15.4 µM | 27.4 µM | 33.6 µM | 29.8 µM |  | poor cytotoxicity |  |  |  |  |
| COc1c(C)c(OC)c(C(=O)/C=C/c2ccccc2)c(OC)c1C [Compound 5g, 2′,4′,6′-Trimethoxy-3′,5′-dimethylchalcone] | 21.9 µM | 12.6 µM | 23.5 µM | 22.7 µM | 18.7 µM | 19.3 µM | 29.8 µM |  | moderate cytotoxicity | 12.6 to 29.8 µM |  |  |  |
| COc1c(C)c(O)c(C)c(O)c1C(=O)/C=C/c1ccccc1 [DMC, 2′,4′-Dihydroxy-6′-methoxy-3′,5′-dimethylchalcone] | 38.6 µM | 13.1 µM | 29.4 µM | 19.9 µM | 15.6 µM | 37.6 µM | 37.6 µM |  |  |  | 8 mm | 8 mm | 9 mm |
| Cc1c2ccncc2c(C)c2c1[nH]c1ccccc12 [Ellipticine, reference compound] | 2.15 µM | 2.64 µM | 2.4 µM | 1.14 µM | 2.07 µM | 2.03 µM | 2.8 µM |  |  |  |  |  |  |

From PMC9041536 (RSC Advances, 2021)
